ChEMBL document CHEMBL1949610, “Selection of cyclic-peptide inhibitors targeting Aurora kinase A: problems and solutions” (Bioorg Med Chem, 2011)
The source made the active and inactive calls. No cut-off for these calls is given here. Positions of bridges follow the written chain, without caps; N, C: chain ends. Residues, ends and D or L forms follow the SMILES beside them.

Key:
[1] = Inhibition of PKA assessed as [gamma-33P]ATP incorporation into kemptide substrate at 10 uM after 40 mins by liquid scintillation counting
[2] = molecular target: T1, Aurora kinase A (Homo sapiens) (UniProt O14965); experiment: Inhibition of human aurora A assessed as [gamma-33P]ATP incorporation into kemptide substrate at 10 uM after 40 mins by liquid scintillation counting
T1 sequence (whole entry): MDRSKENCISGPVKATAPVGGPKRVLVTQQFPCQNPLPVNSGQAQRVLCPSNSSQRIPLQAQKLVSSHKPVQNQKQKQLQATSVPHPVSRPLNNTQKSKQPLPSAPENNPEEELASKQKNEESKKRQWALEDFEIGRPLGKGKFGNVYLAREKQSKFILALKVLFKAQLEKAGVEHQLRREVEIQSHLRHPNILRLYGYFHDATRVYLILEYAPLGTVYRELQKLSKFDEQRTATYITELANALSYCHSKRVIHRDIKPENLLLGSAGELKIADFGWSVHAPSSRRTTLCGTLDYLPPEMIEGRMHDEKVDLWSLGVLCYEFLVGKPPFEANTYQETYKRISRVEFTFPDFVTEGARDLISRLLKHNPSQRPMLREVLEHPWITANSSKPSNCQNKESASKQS

[3] = molecular target: Dual specificity protein kinase CLK2 (Homo sapiens) (UniProt P49760); experiment: Inhibition of CLK2 assessed as [gamma-33P]ATP incorporation into AKRRRLSSLRA substrate at 10 uM after 40 mins by liquid scintillation counting
[4] = molecular target: T1, Aurora kinase A (Homo sapiens); experiment: Un-competitive inhibition of human aurora A using kemptide as substrate by double reciprocal plot analysis
Method in brief: (§1)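 Kinetics run in duplicate: 0.5 nM Aurora A, 100 μM [γ-³²P]ATP, Kemptide at 25, 50 and 200 μM, inhibitor at 0, 10 and 50 μM, in 20 mM MOPS, 10 mM MgCl, pH 7, 0.01% BSA, 2.5% DMSO. Data shown as double-reciprocal plots and fit to competitive, noncompetitive, mixed and uncompetitive models.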

[5] = molecular target: T2, Aurora kinase A (Homo sapiens, UniProt O14965); experiment: Mixed type inhibition of human aurora A using kemptide as a substrate by double reciprocal plot analysis; method in brief: as §1
T2 sequence (O14965 whole entry): T1 sequence (whole entry)

[6] = molecular target: T1, Aurora kinase A (Homo sapiens); experiment: Competitive inhibition of human aurora A using kemptide as a substrate by double reciprocal plot analysis; method in brief: as §1

Sequence of Dual specificity protein kinase CLK2 (Homo sapiens) (P49760 whole entry, looked up): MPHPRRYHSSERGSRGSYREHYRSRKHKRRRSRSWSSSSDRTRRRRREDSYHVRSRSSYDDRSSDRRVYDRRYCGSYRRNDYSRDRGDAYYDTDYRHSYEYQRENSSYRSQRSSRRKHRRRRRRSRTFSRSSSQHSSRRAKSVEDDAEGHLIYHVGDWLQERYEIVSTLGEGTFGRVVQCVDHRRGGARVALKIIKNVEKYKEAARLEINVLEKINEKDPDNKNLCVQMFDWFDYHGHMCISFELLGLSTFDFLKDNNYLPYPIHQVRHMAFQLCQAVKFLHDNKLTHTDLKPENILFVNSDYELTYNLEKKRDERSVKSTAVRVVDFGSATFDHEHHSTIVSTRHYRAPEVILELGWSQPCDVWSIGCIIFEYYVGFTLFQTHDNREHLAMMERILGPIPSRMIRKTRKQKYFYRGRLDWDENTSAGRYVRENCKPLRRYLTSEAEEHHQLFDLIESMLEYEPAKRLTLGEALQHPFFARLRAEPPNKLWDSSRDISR

inhibition [1] | inhibition [2] | inhibition [3] | Kiuc [4] | Ki [5] | Kic [6] | SMILES
inactive | Active | inactive |  |  |  | CC(C)C[C@@H]1NC(=O)[C@H](Cc2ccccc2)NC(=O)[C@H](CCCNC(=N)N)NC(=O)[C@@H]2CCCN2C(=O)[C@@H](N)CSSC[C@@H](C(=O)NCC(N)=O)NC(=O)[C@H](Cc2c[nH]c3ccccc23)NC(=O)[C@@H]2CCCN2C1=O (H-CPRFLPWCG-NH2; disulfide 1-8)
inactive | Active | inactive | 17.6 µM | 27.2 µM | 10.4 µM | CC(C)C[C@@H]1NC(=O)[C@H](Cc2c[nH]c3ccccc23)NC(=O)[C@H](Cc2c[nH]c3ccccc23)NC(=O)[C@@H]2CCCN2C(=O)[C@H](CCCNC(=N)N)NC(=O)[C@H]([C@@H](C)O)NC(=O)[C@@H](N)CSSC[C@@H](C(=O)NCC(N)=O)NC1=O (H-CTRPWWLCG-NH2; disulfide 1-8)
